Measured values from different studies.
Lines come from different studies, so protocols differ.
Read-out: cell growth or viability

With `Cc1c(-c2ccc(N3CCc4cccc(C(=O)Nc5nc6ccccc6s5)c4C3)nc2C(=O)NCCCCCCNc2cccc3c2C(=O)N(C2CCC(=O)NC2=O)C3=O)cnn1CC12CC3CC(CC(C3)C1)C2` (stereo not shown) the IC50 was 1.03 µM (MOLT-4; MTS; 48 h).
For `Nc1nc(S)nc(O)c1N=Cc1cn(-c2ccccc2)nc1-c1ccccc1`, the CC50 was 17.3 µM (Jurkat; 48 h).
With `C=C(NC(=O)C(=C)NC(=O)c1csc(C2=N[C@@H]3c4csc(n4)[C@H]4NC(=O)c5csc(n5)[C@H]([C@](C)(O)[C@@H](C)O)NC(=O)[C@H]5CSC(=N5)/C(=C/C)NC(=O)[C@H]([C@@H](C)O)NC(=O)c5csc(n5)[C@]3(CC2)NC(=O)[C@H](C)NC(=O)C(=C)NC(=O)[C@H](C)NC(=O)[C@H]([C@@H](C)CC)N[C@@H]2C=Cc3c([C@H](C)O)cc(nc3[C@H]2O)C(=O)O[C@@H]4C)n1)C(N)=O` the EC50 was 4.4 µM (LNCaP).
With `Cc1c(Cl)c(=O)oc2cc(OCCCCSC#N)ccc12` the GI50 was 8.2 µM (MIA PaCa-2; SRB).
For `COc1ccc(-c2nn(-c3ccccc3)cc2C=Nc2c(N)nc(S)nc2O)cc1`, the CC50 was 17.3 µM (Jurkat; 48 h).
`N#CSCCCCOc1ccc2c(-c3ccccc3)cc(=O)oc2c1` gave a GI50 of 28 µM (MIA PaCa-2; SRB).
`Cc1nc(Nc2ncc(C(=O)Nc3c(C)cccc3Cl)s2)cc(N2CC[C@H](O)C2)n1` has an inhibition of 47% (Jurkat; ATP luminescence; 10 µM, 72 h).
With `C[C@H](Nc1ccc2c(c1)OCCn1cc(N3C(=O)OC[C@H]3C(F)F)nc1-2)C(N)=O` the EC50 was 0.0516 µM (TCC-SUP; ATP luminescence; 5 days).
With `Cc1c(-c2ccc(N3CCc4cccc(C(=O)Nc5nc6ccccc6s5)c4C3)nc2C(=O)O)cnn1CC12CC3CC(C1)CC(C(=O)NCCCCCCNc1cccc4c1C(=O)N(C1CCC(=O)NC1=O)C4=O)(C3)C2` (stereo not shown) the IC50 was 0.0162 µM (MOLT-4; MTS; 48 h).
`Nc1nc(S)nc(O)c1N=Cc1cn(-c2ccccc2)nc1-c1ccc([N+](=O)[O-])cc1` has a CC50 of > 40 µM (Jurkat; 48 h).
With `Cc1nc(NC(=O)N2CCC[C@H]2C(N)=O)sc1-c1ccnc(C(C)(C)C(F)(F)F)c1` the EC50 was 3.07 µM (TCC-SUP; ATP luminescence; 5 days).
`O=c1[nH]ncc(NN=Cc2cn(-c3ccccc3)nc2-c2ccccc2)c1Cl` has a CC50 of 3.66 µM (Jurkat; 48 h).
The viability of `O=C(C[C@@H](C(F)F)n1ccc(F)n1)N1CCC(O)(Cn2cnc3c(cnn3-c3ccc(F)cc3)c2=O)CC1` is reported as 90% (LNCaP; CCK-8; 1.524 nM).
